From PubChem
Hits are enriched below; roughly 2.8% of the tested compounds scored in any of these assays.
p-CIP stab down: p/CIP protein destabilization | Q05BA5 | F442A p/CIP-EGFP cells, EGFP fluorescence, 16 h | decrease of EGFP signal, % at 10 µM | 0.01% of 290,000 active | AID 1984;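 active = EGFP signal decrease of at least 30% at 10 µM or well 3 SD below plate mean, unless failing retest; inactive = the rest, including hits failing retest or dose response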
UBC13 inh: blocks human UBC13 polyubiquitin chain formation. P61088. TR-FRET. inhibition, % at 20 µM. 0.47% of 330,000 active. AID 485273; in the data active = inhibition above about 45%, passing the limit was not always enough
Target sequence (P61088 whole entry, looked up): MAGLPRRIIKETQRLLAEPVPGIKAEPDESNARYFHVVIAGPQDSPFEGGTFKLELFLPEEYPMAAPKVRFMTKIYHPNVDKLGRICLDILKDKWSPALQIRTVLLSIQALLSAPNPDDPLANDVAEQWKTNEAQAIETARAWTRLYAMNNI
PP1 inh: PP1-alpha (human) inhibition in PP5 counter-screen. purified PP1alpha, OMFP fluorescence. inhibition, % at 6.7 µM. 0.9% of 320,000 active. AID 2235. P62136;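 active = inhibition above the mean inhibition of all tested compounds plus 3 SD, computed separately for each screening campaign, cut at about 15% in these data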
Target sequence (P62136 whole entry, looked up): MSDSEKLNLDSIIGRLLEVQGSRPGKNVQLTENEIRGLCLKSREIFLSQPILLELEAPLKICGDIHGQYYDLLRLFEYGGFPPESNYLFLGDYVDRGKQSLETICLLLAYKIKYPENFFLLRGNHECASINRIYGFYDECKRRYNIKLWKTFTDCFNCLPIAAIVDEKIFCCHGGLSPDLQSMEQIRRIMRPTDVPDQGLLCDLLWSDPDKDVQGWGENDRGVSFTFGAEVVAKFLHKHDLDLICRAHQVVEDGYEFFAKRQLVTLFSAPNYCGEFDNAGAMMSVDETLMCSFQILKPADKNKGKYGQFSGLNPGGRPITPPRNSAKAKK
T cruzi inh: T. cruzi replication inhibition | T. cruzi beta-gal in NIH3T3, luminescence, 90 h | inhibition, % (test concentration not listed) | 1.4% of 300,000 active;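 active = mean inhibition across valid replicates above about 55%, limit read from the data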;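 note: signal also drops with host cell toxicity which is not excluded here; higher percent means less beta-gal luminescence so fewer parasites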
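Assay system: NIH/3T3 fibroblasts plus reporter T. cruzi. Amount: NIH/3T3 cells, 5,000 per well. Buffer or medium: DMEM, 2% fetal bovine serum. Doses: compound pinned at 50 nL/well, DMSO. Schedule: ≥90 h infection period, 3 h prior cell attachment. Signal: luminescent β-galactosidase signal after 60 min lysis. Read-out: parasite load inhibition, %.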
AI-2 QS mod: modulates the Vibrio harveyi AI-2 quorum sensing system; Vibrio harveyi JMH597 AI-2 luminescence/OD600 ratio, 9 h; stronger effect = lower value; strain lacks LuxN and CqsS sensors; 0 = neutral-control median; activity change, % at 7.5 µM; 0.4% of 300,000 active; AID 2094; in the data active = activity change below about -75%, passing the limit was not always enough;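 note: luminescence divided by OD600 gain over 9 h not by final OD600 alone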
Of the large screens only hits and unclear results are named; the others gave an inactive call.

O=C(CS(=O)(=O)c1ccc(F)cc1)NCCS(=O)(=O)c1ccccc1	none
O=C(NC1CCCCC1)c1ccc(S(=O)(=O)NCc2ccco2)cc1	none
COc1cccc(-c2cc(C(=O)N3CCOCC3)no2)c1	none
CC(=O)Nc1ccc(S(=O)(=O)c2ccc([N+](=O)[O-])cc2)cc1	T cruzi inh 70
Cc1ccc(SCC(=O)N2CC(C)OC(C)C2)cc1 (stereo unspecified)	none
O=C(CCS(=O)(=O)c1ccccc1)N(CCCN1CCOCC1)c1nc2c(F)cccc2s1	T cruzi inh 55 (no result: p-CIP stab down)
COc1ccc(CCNC(=O)C2CCCN(S(C)(=O)=O)C2)cc1OC (stereo unspecified)	AI-2 QS mod -292
Cc1ccc2c(c1)N(C)/C(=C/c1cccc[n+]1C)S2	T cruzi inh 75.6
O=C(Nc1ccncc1)c1cccc(S(=O)(=O)N2CCN(c3ccc(F)cc3)CC2)c1	T cruzi inh 58 (no result: p-CIP stab down)
COc1ccc2[nH]c3c(=S)nc[nH]c3c2c1	none
N#CCCN1CCN(CCC#N)CC1	none
Cc1noc(C)c1CSCC(=O)Nc1nc2c(F)cc(F)cc2s1	none (no result: p-CIP stab down, T cruzi inh, AI-2 QS mod)
O=C(OCC(=O)N1CCCC1=O)c1ccc(Cl)cc1[N+](=O)[O-]	AI-2 QS mod -81 (no result: p-CIP stab down)
CCOC(=O)N1CCN(Cc2nc3ccc([N+](=O)[O-])cc3c(=O)n2-c2ccccc2F)CC1	none
O=S(=O)(c1ccccc1F)N1CCN(c2nc(-c3cccnc3)nc3ccccc23)CC1	none (no result: p-CIP stab down, T cruzi inh, AI-2 QS mod)
Oc1cccc2ccc(Nc3ccccn3)nc12	T cruzi inh 62, AI-2 QS mod -86
O=C(O)c1ccc(Oc2ccc(C(F)(F)F)cn2)cc1	none
CCCN1CCC(N(C)CCc2ccc(OC)c(OC)c2)CC1	T cruzi inh 56.1
COc1ccc(C(c2nnnn2Cc2ccccc2)N2CCN(c3nc4ccccc4s3)CC2)cc1 (stereo unspecified)	T cruzi inh 64
NC(N)=NS(=O)(=O)c1ccc(NC(=S)NC(=O)c2sc3ccccc3c2Cl)cc1	PP1 inh 15.9
Cc1cccc(N2C(=O)C3C4CC(=O)C(c5ccccc54)C3C2=O)c1C (stereo unspecified)	none
Cc1cccc(NC(=O)CC(=O)Nc2cccc(C)c2)c1	none
CCOc1ccc(Cc2nnc(SCC(=O)Nc3ccc(C(C)=O)cc3)[nH]c2=O)cc1	none (no result: p-CIP stab down)
O=C(N/N=C/c1ccccc1O)c1ccncc1	none (no result: p-CIP stab down)
Cc1ccc(C2=NN(C(=O)c3cccs3)C(c3ccccc3O)C2)cc1 (stereo unspecified)	T cruzi inh 64
CC(C)(C)c1ccc(Cn2c(=N)n(CC(O)c3ccco3)c3ccccc32)cc1 (stereo unspecified)	T cruzi inh 60
COc1cccc(NC(=O)CN(C)CC(=O)c2c(C)[nH]c3ccccc23)c1	none (no result: p-CIP stab down, T cruzi inh, AI-2 QS mod)
COc1ccc(C(=O)CC(=O)Nc2ccc([N+](=O)[O-])cc2)cc1	AI-2 QS mod -90
N#C/C(=C\c1ccc(-c2ccc(F)cc2)o1)C(=O)Nc1nc(-c2cccs2)cs1	PP1 inh 15
Cc1ccc(C(=O)Nc2ccncc2)c(C)c1	none
O=C(NCC(c1ccco1)N1CCCC1)c1ccccc1Sc1ccc(C(F)(F)F)cc1[N+](=O)[O-] (stereo unspecified)	T cruzi inh 56 (no result: p-CIP stab down)
Cc1ccc(-c2nc3ccccc3[nH]2)cc1NC(=O)c1sc2cc(Cl)ccc2c1Cl	T cruzi inh 60
COc1ccc(-c2nnc3sc(COc4ccccc4)nn23)cc1	none
COc1ccc(-c2c[n+]3c(n2-c2ccccc2)SCC3)cc1OC	none
O=C(O)Cc1ccc(-n2cccc2)cc1	none
CC(C)C(=O)NC(=S)Nc1ccc(S(=O)(=O)N(C)Cc2ccccc2)cc1	none (no result: T cruzi inh)
COC(=O)c1sc(N2C(=O)C(O)=C(C(=O)c3ccc(C)o3)C2c2ccco2)nc1C (stereo unspecified)	none
Clc1ccc(C[n+]2cc(-c3ccccc3)n3c2CCC3)cc1Cl	T cruzi inh 59
CCCCCCSc1ccc(-c2nc3ccc(Cl)cn3c2NCCCC)cc1OC	none (no result: p-CIP stab down, PP1 inh, T cruzi inh, AI-2 QS mod)
Oc1ccc2ccccc2c1N=Nc1ccccn1	T cruzi inh 55
O=C(Nc1ccccc1)c1sccc1Oc1ccc([N+](=O)[O-])cc1F	T cruzi inh 63
O=C(N/N=C/c1ccc([N+](=O)[O-])o1)c1ccc(O)cc1	AI-2 QS mod -128 (no result: UBC13 inh)
Cc1ccc(NC(=O)CCN2C(=O)CSC2=O)cc1	none
C=C(C)CNC(=S)Nc1cccc(N)n1	none (no result: UBC13 inh, PP1 inh)
CCc1ccc(OCCNC(=O)c2cccs2)cc1	AI-2 QS mod -79
CN(CC(=O)Nc1sc2c(c1C#N)CCCCC2)Cc1nc2ccccc2c(=O)[nH]1	PP1 inh 15
Cc1ccccc1-n1c(SCC(=O)N/N=C/C=C/c2ccccc2[N+](=O)[O-])nc2ccccc2c1=O	PP1 inh 16.9
CCOC(=O)C1=C(CSc2nc3c(cc2C#N)CN(C)CC3)OC(N)=C(C#N)C1c1ccc(F)cc1 (stereo unspecified)	PP1 inh 16
CCOc1ccc(-n2c(-c3ccccc3)c[n+]3c2CCC3)cc1	T cruzi inh 62
CCOC(=O)c1c(NC(=O)C[n+]2ccc(Cc3ccccc3)cc2)sc(C)c1C	T cruzi inh 59
S=c1[nH]nc(-c2ccccn2)n1/N=C/c1ccc(-c2ccccc2Cl)o1	PP1 inh 15.4
Cc1ccc(C)c(NS(=O)(=O)c2cc(C(=O)Nc3ccccc3-c3ccccc3)ccc2Cl)c1	none
CC(C)(C)c1ccc(NC(=O)Nc2ccc(F)cc2)cc1	AI-2 QS mod -85
CCOc1ccc(-n2c(C)cc(/C=N/N(C)C)c2C)cc1	T cruzi inh 56.1
Nc1nc2n[nH]nc2c(=O)[nH]1	T cruzi inh 68, AI-2 QS mod -95 (no result: p-CIP stab down)
COCCn1c(SCC(=O)NCc2ccc(OC)c(OC)c2)nc2ccccc21	none
O=C(COC(=O)c1ccc([N+](=O)[O-])o1)NCCCc1ccccc1	none (no result: p-CIP stab down, PP1 inh, T cruzi inh, AI-2 QS mod)
Nc1ccc(C(=O)N2CCN(S(=O)(=O)/C=C/c3ccccc3)CC2)cc1[N+](=O)[O-]	none (no result: p-CIP stab down)
O=C(NC1CCCC1)C(c1ccncc1)N(Cc1ccccc1)C(=O)c1ccc(-c2ccccc2)[nH]1 (stereo unspecified)	T cruzi inh 61
CC(C)c1ccc(C2C3=C(CC(C)(C)CC3=O)NC3=C2C(=O)c2ccccc23)cc1 (stereo unspecified)	T cruzi inh 58
CCOc1cc(C)c(C(C)C)cc1S(=O)(=O)n1cnc(C)c1	T cruzi inh 55
Cc1cccn2cc(CCNS(=O)(=O)c3cccs3)nc12	none
